From ChEMBL document CHEMBL1157864, “Synthesis of some novel 2-substituted-5-[isopropylthiazole] clubbed 1,2,4-triazole and 1,3,4-oxadiazoles as potential antimicrobial and antitubercular agents” (Eur J Med Chem, 2010)
Converted amounts (≈) assume the structure as drawn.

Experiments:
Assay type in all cases: functional
[1] = system: Staphylococcus aureus; experiment: Antimicrobial activity against Staphylococcus aureus ATCC 11632 after 24 hrs by broth microdilution assay; details: ATCC 11632, 24 h
Outline: (§1)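 Broth dilution MIC. Stock is 10 mg compound in 1 mL DMSO, serially diluted in Mueller–Hinton broth for bacteria or Sabouraud liquid medium for yeasts and mould. Tubes are inoculated at 10⁵ cfu/mL and incubated at 37 °C for 24 h. Controls are medium alone and medium with DMSO at matching dilutions. MIC is the lowest concentration giving complete growth inhibition.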

[2] = system: Enterococcus faecalis; experiment: Antimicrobial activity against Streptococcus faecalis ATCC 14506 after 24 hrs by broth microdilution assay; details: ATCC 14506, 24 h; outline: as §1
[3] = system: Bacillus subtilis; experiment: Antimicrobial activity against Bacillus subtilis ATCC 60511 after 24 hrs by broth microdilution assay; details: ATCC 60511, 24 h; outline: as §1
[4] = system: Klebsiella pneumoniae; experiment: Antimicrobial activity against Klebsiella pneumoniae ATCC 10031 after 24 hrs by broth microdilution assay; details: ATCC 10031, 24 h; outline: as §1
[5] = system: Escherichia coli; experiment: Antimicrobial activity against Escherichia coli ATCC 10536 after 24 hrs by broth microdilution assay; details: ATCC 10536, 24 h; outline: as §1
[6] = system: Pseudomonas aeruginosa; experiment: Antimicrobial activity against Pseudomonas aeruginosa ATCC 10145 after 24 hrs by broth microdilution assay; details: ATCC 10145, 24 h; outline: as §1
[7] = system: Saccharomyces cerevisiae; experiment: Antimicrobial activity against Saccharomyces cerevisiae ATCC 9763 after 24 hrs by broth microdilution assay; details: ATCC 9763, 24 h; outline: as §1
[8] = system: Candida tropicalis; experiment: Antimicrobial activity against Candida tropicalis ATCC 1369 after 24 hrs by broth microdilution assay; details: ATCC 1369, 24 h; outline: as §1
[9] = system: Aspergillus niger; experiment: Antimicrobial activity against Aspergillus niger ATCC 6275 after 24 hrs by broth microdilution assay; details: ATCC 6275, 24 h; outline: as §1
[10] = system: Mycobacterium tuberculosis; experiment: Antimycobacterial activity against Mycobacterium tuberculosis H37Rv after 21 days by broth dilution assay; details: 504 h
Outline: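 Middlebrook 7H9 broth with 10% albumin-dextrose-catalase and 0.2% glycerol; frozen culture thawed, diluted to 10⁵ cfu/mL and used as inoculum. Compounds taken up in DMSO and diluted twice in broth, 1.3% DMSO final. Incubated at 37 °C. Growth judged by eye against drug-free and inoculum-free controls and isoniazid. MIC is the lowest concentration inhibiting ≥99% of the starting population.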

Row | SMILES | MIC [1] | MIC [2] | MIC [3] | MIC [4] | MIC [5] | MIC [6] | MIC [7] | MIC [8] | MIC [9] | MIC [10]
1 | CC(C)c1csc(-c2nnc3sc(-c4ccc(O)cc4)nn23)n1 | 250 µg/mL (≈ 728 µM) | 125 µg/mL (≈ 364 µM) | 125 µg/mL (≈ 364 µM) | 125 µg/mL (≈ 364 µM) | 125 µg/mL (≈ 364 µM) | 125 µg/mL (≈ 364 µM) | 250 µg/mL (≈ 728 µM) | 125 µg/mL (≈ 364 µM) | 125 µg/mL (≈ 364 µM) | 62.5 µg/mL (≈ 182 µM)
2 | COc1ccc(-c2nn3c(-c4nc(C(C)C)cs4)nnc3s2)cc1 | 31.2 µg/mL (≈ 87.4 µM) | 16 µg/mL (≈ 44.8 µM) | 125 µg/mL (≈ 350 µM) | 31.2 µg/mL (≈ 87.4 µM) | 125 µg/mL (≈ 350 µM) | 31.2 µg/mL (≈ 87.4 µM) | 16 µg/mL (≈ 44.8 µM) | 16 µg/mL (≈ 44.8 µM) | 31.2 µg/mL (≈ 87.4 µM) | 31.2 µg/mL (≈ 87.4 µM)
3 | CC(C)c1csc(-c2nnc(S)n2/N=C/c2ccccc2)n1 | 250 µg/mL (≈ 759 µM) | 31.2 µg/mL (≈ 94.9 µM) | 31.2 µg/mL (≈ 94.9 µM) | 31.2 µg/mL (≈ 94.9 µM) | 62.5 µg/mL (≈ 190 µM) | 31.2 µg/mL (≈ 94.9 µM) | 125 µg/mL (≈ 379 µM) | 62.5 µg/mL (≈ 190 µM) | 62.5 µg/mL (≈ 190 µM) | 62.5 µg/mL (≈ 190 µM)
4 | CC(C)c1csc(-c2nnc3sc(-c4ccccc4)nn23)n1 | 125 µg/mL (≈ 382 µM) | 16 µg/mL (≈ 48.9 µM) | 16 µg/mL (≈ 48.9 µM) | 125 µg/mL (≈ 382 µM) | 125 µg/mL (≈ 382 µM) | 31.2 µg/mL (≈ 95.4 µM) | 125 µg/mL (≈ 382 µM) | 125 µg/mL (≈ 382 µM) | 31.2 µg/mL (≈ 95.4 µM) | 62.5 µg/mL (≈ 191 µM)
5 | CC(C)c1csc(-c2nnc(S)n2/N=C/C=C/c2ccccc2)n1 | 8 µg/mL (≈ 22.5 µM) | 31.2 µg/mL (≈ 87.9 µM) | 8 µg/mL (≈ 22.5 µM) | 4 µg/mL (≈ 11.3 µM) | 4 µg/mL (≈ 11.3 µM) | 16 µg/mL (≈ 45 µM) | 31.2 µg/mL (≈ 87.9 µM) | 31.2 µg/mL (≈ 87.9 µM) | 125 µg/mL (≈ 352 µM) | 4 µg/mL (≈ 11.3 µM)
6 | CC(C)c1csc(-c2nnc(S)n2/N=C/c2ccc[nH]2)n1 | 31.2 µg/mL (≈ 98.1 µM) | 31.2 µg/mL (≈ 98.1 µM) | 62.5 µg/mL (≈ 196 µM) | 31.2 µg/mL (≈ 98.1 µM) | 62.5 µg/mL (≈ 196 µM) | 62.5 µg/mL (≈ 196 µM) | 31.2 µg/mL (≈ 98.1 µM) | 62.5 µg/mL (≈ 196 µM) | 16 µg/mL (≈ 50.2 µM) | 31.2 µg/mL (≈ 98.1 µM)
7 | COc1cc(/C=N/n2c(S)nnc2-c2nc(C(C)C)cs2)ccc1O | 250 µg/mL (≈ 666 µM) | 125 µg/mL (≈ 333 µM) | 125 µg/mL (≈ 333 µM) | 125 µg/mL (≈ 333 µM) | 125 µg/mL (≈ 333 µM) | 125 µg/mL (≈ 333 µM) | 250 µg/mL (≈ 666 µM) | 125 µg/mL (≈ 333 µM) | 125 µg/mL (≈ 333 µM) | 62.5 µg/mL (≈ 166 µM)
8 | CC(C)c1csc(-c2nnc3sc(-c4ccc(Cl)cc4)nn23)n1 | 8 µg/mL (≈ 22.1 µM) | 16 µg/mL (≈ 44.2 µM) | 8 µg/mL (≈ 22.1 µM) | 16 µg/mL (≈ 44.2 µM) | 16 µg/mL (≈ 44.2 µM) | 8 µg/mL (≈ 22.1 µM) | 31.2 µg/mL (≈ 86.4 µM) | 31.2 µg/mL (≈ 86.4 µM) | 125 µg/mL (≈ 345 µM) | 8 µg/mL (≈ 22.1 µM)
9 | COc1ccc(/C=N/n2c(S)nnc2-c2nc(C(C)C)cs2)cc1 | 31.2 µg/mL (≈ 86.9 µM) | 31.2 µg/mL (≈ 86.9 µM) | 31.2 µg/mL (≈ 86.9 µM) | 16 µg/mL (≈ 44.5 µM) | 31.2 µg/mL (≈ 86.9 µM) | 31.2 µg/mL (≈ 86.9 µM) | 62.5 µg/mL (≈ 174 µM) | 62.5 µg/mL (≈ 174 µM) | 62.5 µg/mL (≈ 174 µM) | 31.2 µg/mL (≈ 86.9 µM)
10 | CC(C)c1csc(-c2nnc(S)n2/N=C/c2ccccc2O)n1 | 250 µg/mL (≈ 724 µM) | 250 µg/mL (≈ 724 µM) | 250 µg/mL (≈ 724 µM) | 250 µg/mL (≈ 724 µM) | 250 µg/mL (≈ 724 µM) | 250 µg/mL (≈ 724 µM) | 125 µg/mL (≈ 362 µM) | 125 µg/mL (≈ 362 µM) | 125 µg/mL (≈ 362 µM) | 62.5 µg/mL (≈ 181 µM)
11 | CC(C)c1csc(-c2nnc(S)n2-c2ccccc2)n1 | 16 µg/mL (≈ 52.9 µM) | 125 µg/mL (≈ 413 µM) | 16 µg/mL (≈ 52.9 µM) | 31.2 µg/mL (≈ 103 µM) | 16 µg/mL (≈ 52.9 µM) | 31.2 µg/mL (≈ 103 µM) | 8 µg/mL (≈ 26.5 µM) | 16 µg/mL (≈ 52.9 µM) | 16 µg/mL (≈ 52.9 µM) | 31.2 µg/mL (≈ 103 µM)
12 | CSc1nnc(-c2nc(C(C)C)cs2)n1-c1ccccc1 | 16 µg/mL (≈ 50.6 µM) | 16 µg/mL (≈ 50.6 µM) | 31.2 µg/mL (≈ 98.8 µM) | 31.2 µg/mL (≈ 98.8 µM) | 62.5 µg/mL (≈ 198 µM) | 16 µg/mL (≈ 50.6 µM) | 16 µg/mL (≈ 50.6 µM) | 16 µg/mL (≈ 50.6 µM) | 31.2 µg/mL (≈ 98.8 µM) | 62.5 µg/mL (≈ 198 µM)
13 | O=C(O)c1cn(C2CC2)c2cc(N3CCNCC3)c(F)cc2c1=O [CIPROFLOXACIN] | ≤ 5 µg/mL | ≤ 5 µg/mL | ≤ 1 µg/mL | ≤ 1 µg/mL | ≤ 1 µg/mL | 5 µg/mL (≈ 15.1 µM) |  |  |  | 
14 | OC(Cn1cncn1)(Cn1cncn1)c1ccc(F)cc1F [FLUCONAZOLE] |  |  |  |  |  |  | ≤ 1 µg/mL | ≤ 1 µg/mL | ≤ 1 µg/mL | 
15 | NNC(=O)c1ccncc1 [ISONIAZID] |  |  |  |  |  |  |  |  |  | 0.25 µg/mL (≈ 1.82 µM)
16 | CCn1cc(C(=O)O)c(=O)c2cc(F)c(N3CCNCC3)cc21 [NORFLOXACIN] | 5 µg/mL (≈ 15.7 µM) | 5 µg/mL (≈ 15.7 µM) | ≤ 1 µg/mL | ≤ 1 µg/mL | ≤ 1 µg/mL | 5 µg/mL (≈ 15.7 µM) |  |  |  | 
